Test results from ChEMBL document CHEMBL1152358, “Aminoparthenolides as novel anti-leukemic agents: Discovery of the NF-kappaB inhibitor, DMAPT (LC-1)” (Bioorg Med Chem Lett, 2009).

Legend:
[1] = Antileukemic activity against acute myeloid leukemia cell assessed as cell death; assay type: functional; settings: read-out: LD50 (the source's name)
Procedure, shortened: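 Primary AML cells from consenting volunteer donors (one million cells) were cultured in serum-free medium. They were exposed for 24 h, with or without analog, in a dose-response series over 2.5–20 range. Cells were PBS-washed, stained with Annexin-V/7-AAD in HEPES pH 7.4 binding buffer for 15 min in the dark at ambient temperature, then run on a flow cytometer. Viability (Annexin V−/7-AAD−) was normalized to untreated controls, and LD₅₀ was calculated from this series.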

[2] = Antileukemic activity against acute myeloid leukemia cell assessed as cell death at 10 uM; assay type: functional
Procedure, shortened: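 Probe screen: one million donor-derived primary AML cells in serum-free medium were incubated 24 h with or without analog at a single probe concentration. Cells were PBS-washed, then stained with Annexin-V and 7-AAD in HEPES/NaCl/CaCl₂ buffer pH 7.4 for 15 min, dark, ambient temperature. Flow cytometry followed immediately. Annexin V−/7-AAD− cells were scored viable, normalized to untreated specimens.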

[3] = Aqueous solubility of the compound; assay type: physicochemical; settings: buffer

Row | Structure (SMILES) | CC50 [1] [nM] | Activity [2] [%] | solubility [3] [uM/ml]
1 | C=C1C(=O)O[C@@H]2C3O[C@]3(C)CC/C=C(\C)CC[C@@H]12 (some centres not stated) | 1400 | 84 | 0.169
2 | CCCN(C)C[C@@H]1C(=O)O[C@H]2[C@H]1CC/C(C)=C\CC[C@@]1(C)O[C@@H]21.O=C(O)/C=C/C(=O)O | 3200 | 95 | 
3 | C/C1=C/CC[C@@]2(C)O[C@H]2[C@H]2OC(=O)[C@@H](CN3CCOCC3)[C@@H]2CC1.O=C(O)/C=C/C(=O)O | 14000 | 20 | 
4 | C/C1=C/CC[C@@]2(C)O[C@H]2[C@H]2OC(=O)[C@@H](CNN(C)C)[C@@H]2CC1.O=C(O)/C=C/C(=O)O |  | 0 | 
5 | C/C1=C/CC[C@@]2(C)O[C@H]2[C@H]2OC(=O)[C@@H](CNCCCN)[C@@H]2CC1.O=C(O)/C=C/C(=O)O |  | 0 | 
6 | C/C1=C/CC[C@@]2(C)O[C@H]2[C@H]2OC(=O)[C@@H](CNNC(C)(C)C)[C@@H]2CC1.O=C(O)/C=C/C(=O)O |  | 0 | 
7 | C/C1=C/CC[C@@]2(C)O[C@H]2[C@H]2OC(=O)[C@@H](CNC3CC3)[C@@H]2CC1.O=C(O)/C=C/C(=O)O |  | 6 | 
8 | CCN(C)C[C@@H]1C(=O)O[C@H]2[C@H]1CC/C(C)=C\CC[C@@]1(C)O[C@@H]21.O=C(O)/C=C/C(=O)O | 2500 | 80 | 
9 | C/C1=C/CC[C@@]2(C)O[C@H]2[C@H]2OC(=O)[C@@H](CN(C)C(C)C)[C@@H]2CC1.O=C(O)/C=C/C(=O)O |  | 78 | 
10 | C/C1=C/CC[C@@]2(C)O[C@H]2[C@H]2OC(=O)[C@@H](CNCCN)[C@@H]2CC1.O=C(O)/C=C/C(=O)O |  | 0 | 
11 | CCCCCN(C)C[C@@H]1C(=O)O[C@H]2[C@H]1CC/C(C)=C\CC[C@@]1(C)O[C@@H]21.O=C(O)/C=C/C(=O)O | 4600 | 46 | 
12 | C/C1=C/CC[C@@]2(C)O[C@H]2[C@H]2OC(=O)[C@@H](CN(C)CCO)[C@@H]2CC1.O=C(O)/C=C/C(=O)O | 1800 | 86 | 
13 | C/C1=C/CC[C@@]2(C)O[C@H]2[C@H]2OC(=O)[C@@H](CN(C)[C@@H]3[C@@H](O)[C@H](O)[C@@H](CO)O[C@H]3O)[C@@H]2CC1.O=C(O)/C=C/C(=O)O |  | 0 | 
14 | C/C1=C/CC[C@@]2(C)O[C@H]2[C@H]2OC(=O)[C@@H](C)[C@@H]2CC1 |  | 0 | 
15 | C/C1=C/CC[C@@]2(C)O[C@H]2[C@H]2OC(=O)[C@@H](CN(C3CCCCC3)C3CCCCC3)[C@@H]2CC1.O=C(O)/C=C/C(=O)O |  | 12 | 
16 | C[C@@H]1C(=O)O[C@H]2[C@H]1CCC1(C)OC1CC[C@@]1(C)O[C@@H]21 (some centres not stated) |  | 0 | 
17 | C/C1=C/CC[C@@]2(C)O[C@H]2[C@H]2OC(=O)[C@@H](CN3CCCCC3)[C@@H]2CC1.O=C(O)/C=C/C(=O)O | 2400 | 76 | 
18 | C/C1=C/CC[C@@]2(C)O[C@H]2[C@H]2OC(=O)[C@@H](CN3CCCCCCC3)[C@@H]2CC1.O=C(O)/C=C/C(=O)O |  | 13 | 
19 | C/C1=C/CC[C@@]2(C)O[C@H]2[C@H]2OC(=O)[C@@H](CN[C@@H]3[C@@H](O)[C@H](O)[C@@H](CO)O[C@H]3O)[C@@H]2CC1.O=C(O)/C=C/C(=O)O |  | 0 | 

Row | Structure (SMILES) | CC50 [1] [nM] | Activity [2] [%] | solubility [3] [uM/ml]
20 | C/C1=C/CC[C@@]2(C)O[C@H]2[C@H]2OC(=O)[C@@H](CN3CCCCCC3)[C@@H]2CC1.O=C(O)/C=C/C(=O)O |  | 15 | 
21 | C/C1=C/CC[C@@]2(C)O[C@H]2[C@H]2OC(=O)[C@@H](CN3CC3)[C@@H]2CC1.O=C(O)/C=C/C(=O)O |  | 22 | 
22 | C=C1C(=O)O[C@H]2[C@H]1CC/C(C=O)=C\CC[C@@]1(C)O[C@@H]21 |  | 0 | 
23 | C/C1=C/CC[C@@]2(C)O[C@H]2[C@H]2OC(=O)[C@@H](CN3CCC(C)CC3)[C@@H]2CC1.O=C(O)/C=C/C(=O)O | 1600 | 83 | 
24 | C/C1=C/CC[C@@]2(C)O[C@H]2[C@H]2OC(=O)[C@@H](CN(C(C)C)C(C)C)[C@@H]2CC1.O=C(O)/C=C/C(=O)O |  | 20 | 
25 | CNC[C@@H]1C(=O)O[C@H]2[C@H]1CC/C(C)=C\CC[C@@]1(C)O[C@@H]21.O=C(O)/C=C/C(=O)O | 18000 | 4 | 
26 | C/C1=C/CC[C@@]2(C)O[C@H]2[C@H]2OC(=O)[C@@H](CN(C)C)[C@@H]2CC1.O=C(O)/C=C/C(=O)O | 1700 | 93 | 
27 | CCNC[C@@H]1C(=O)O[C@H]2[C@H]1CC/C(C)=C\CC[C@@]1(C)O[C@@H]21.O=C(O)/C=C/C(=O)O | 31000 | 2 | 
28 | C/C1=C/CC[C@@]2(C)O[C@H]2[C@H]2OC(=O)[C@@H](CN(C)C3CCCCC3)[C@@H]2CC1.O=C(O)/C=C/C(=O)O | 15000 | 0 | 
29 | CCN(CC)C[C@@H]1C(=O)O[C@H]2[C@H]1CC/C(C)=C\CC[C@@]1(C)O[C@@H]21.O=C(O)/C=C/C(=O)O |  | 60 | 
30 | C=CCN(CC=C)C[C@@H]1C(=O)O[C@H]2[C@H]1CC/C(C)=C\CC[C@@]1(C)O[C@@H]21.O=C(O)/C=C/C(=O)O |  | 0 | 
31 | C#CNC[C@@H]1C(=O)O[C@H]2[C@H]1CC/C(C)=C\CC[C@@]1(C)O[C@@H]21.O=C(O)/C=C/C(=O)O |  | 7 | 
32 | CCCN(CCC)C[C@@H]1C(=O)O[C@H]2[C@H]1CC/C(C)=C\CC[C@@]1(C)O[C@@H]21.O=C(O)/C=C/C(=O)O |  | 0 | 
33 | C=C1C(=O)O[C@H]2[C@H]1CC/C(CO)=C\CC[C@@]1(C)O[C@@H]21 |  | 0 | 
34 | C/C1=C/CC[C@@]2(C)O[C@H]2[C@H]2OC(=O)[C@@H](CN3CCCC3)[C@@H]2CC1.O=C(O)/C=C/C(=O)O | 2700 | 82 | 
35 | C/C1=C/CC[C@@]2(C)O[C@H]2[C@H]2OC(=O)[C@@H](CNCCO)[C@@H]2CC1.O=C(O)/C=C/C(=O)O |  | 0 | 
36 | CCCCN(C)C[C@@H]1C(=O)O[C@H]2[C@H]1CC/C(C)=C\CC[C@@]1(C)O[C@@H]21.O=C(O)/C=C/C(=O)O | 2800 | 68 | 
37 | C/C1=C/CC[C@@]2(C)O[C@H]2[C@H]2OC(=O)[C@@H](CNCCCO)[C@@H]2CC1.O=C(O)/C=C/C(=O)O |  | 0 | 
